Published values collected from several papers.
Target: High affinity nerve growth factor receptor (NTRK1, Homo sapiens, UniProt P04629)

C#Cc1n[nH]c2c(-c3cn([C@@H](C)c4ccccc4)c(=O)[nH]c3=O)cc(F)cc12 — inhibition (enzyme activity; inhibitor; 0.1 µM): 5%
COc1cc(Nc2ncc(F)c(Nc3ccc4c(n3)NC(=O)C(C)(C)O4)n2)cc(OC)c1OC — inhibition (binding; 10 µM): 100%
Nc1ncc(-c2nc(N3CCOCC3)nc(N3CCOCC3)n2)c(C(F)F)n1 — remaining binding (cell-free assay; competition with immobilised ligand; 10 µM): 78%
Cn1cc(-c2cc(F)cc(N3CCn4c(cc5c4CCCC5)C3=O)c2CO)cc(Nc2ccc(N3CCN(C4COC4)CC3)cn2)c1=O — inhibition (enzyme activity; inhibitor; 0.1 µM): 15%
O=c1[nH]c2ccccc2n1C1CCN(Cc2ccc(-c3[nH]c4cc5ncnc5cc4nc3-c3ccccc3)cc2)CC1 — remaining signal (cell-free assay; 0.5 µM): 99.4%
Cc1nn(C)cc1-c1nc2c(N3CCN(Cc4ccc(Cl)cc4)CC3)c(Cl)cnc2[nH]1 — remaining binding (binding; competition with immobilised ligand; 1 µM): 80%
Cn1cncc1[C@](O)(COc1ccc(C#N)cc1-c1ccc(OC(F)(F)F)cc1)c1ccc(C#N)cc1 — remaining binding (cell-free assay; competition with immobilised ligand; 1 µM): 91%
Cn1cc(-c2cccc(N3CCc4c(sc5c4CC(C)(C)C5)C3=O)c2CO)cc(Nc2ccncn2)c1=O — inhibition (enzyme activity; inhibitor; 1 µM): 11%
C#Cc1n[nH]c2c(-c3cn([C@@H](C)c4ccccn4)c(=O)[nH]c3=O)cc(F)cc12 — inhibition (enzyme activity; inhibitor; 0.1 µM): 11.2%
COc1ncccc1-c1cnn2ccc(N3CCN(C(=O)OC(C)C)CC3)nc12 — remaining binding (binding; competition with immobilised ligand; 1 µM): 61%
CC(C)(C)c1cc(C=C(C#N)C#N)cc(Br)c1O — remaining activity (enzyme activity; inhibitor; 0.5 µM): 100%
